This note sets out measurements from ChEMBL document CHEMBL2069258, “Novel phosphoramidate prodrugs of N-acetyl-(D)-glucosamine with antidegenerative activity on bovine and human cartilage explants” (J Med Chem, 2012).

The nature of data set [1]: Cytotoxicity against bovine articular chondrocytes assessed as cell viability at 1 mM by MTT assay relative to control. Details: species or system Bos taurus. As to conditions: cattle, read-out: Activity. A digest of the protocol: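 Chondrocyte monolayer cultures exposed to compound in parallel with the explant experiments. Viability read by MTT, as percent of untreated control cells (100%). Mean of n experiments from different cows, each run in triplicate.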
For orientation: Formazan colour is commonly taken as a measure of viable cells.

Data set [2] in a line: Cytotoxicity against bovine articular chondrocytes assessed as cell viability at 0.1 mM by MTT assay relative to control. Details: species or system Bos taurus. The settings on record: cattle, read-out: Activity. A digest of the protocol: (§1)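 Chondrocyte monolayers tested in parallel with the explant work. Viability measured by MTT and expressed as percent of untreated cells (no compound = 100%). Mean and SE over n experiments, each in triplicate.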

Data set [3] deals with Cartilage tissue. Nature of the data set: Antidegenerative activity against bovine cartilage explant assessed as inhibition of IL1-induced of GAG release at 0.1 mM for 1 day before IL-1 treatment measured after 6 days by colorimetric analysis relative to control. Format: functional. The settings on record: Bos taurus. A digest of the protocol: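 Articular cartilage explants from different cows, equilibrated 24 h, then cultured one day in DMEM + hydrolyzed lactalbumin + 50 μg/mL vitamin C + penicillin/streptomycin + ITS with or without compound (0.1 mM). GAG release then induced with 10 ng IL-1 and continued six days, medium changed every two days. Medium GAG measured by Blyscan colorimetric assay. GAG fold-increase versus minus-IL-1 control. Percent reduction relative to IL-1-only fold. Triplicates per experiment, mean of n experiments.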

Data set [4] is described as follows: Antidegenerative activity against human cartilage explant assessed as inhibition of IL1-induced of GAG release at 10 uM for 1 day before IL-1 treatment measured after 6 days by colorimetric analysis relative to control. In kind it is functional. The settings on record: Cartilage tissue. A digest of the protocol:
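Human cartilage explants, equilibrated 24 h, then cultured one day in DMEM + hydrolyzed lactalbumin + 50 μg/mL vitamin C + penicillin/streptomycin + ITS with compound. 10 ng IL-1 then added and culture continued six days, medium replaced every two days. Medium GAG measured by Blyscan colorimetric assay. Percent reduction = (mean control − mean sample release)/control × 100, against a 0.25% DMSO + IL-1 control.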

Data set [5] in a line: Cytotoxicity against human articular chondrocytes assessed as metabolic activity at 10 uM by WST-1 assay. As to conditions: read-out: Activity.
Data set [6] concerns Serum. Kind of data set: Stability of compound in human serum assessed as hydrolysis after 17 hrs by NMR analysis. Format: ADME, cell-free. In short, it runs like this: (§2)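 Prodrug disappearance followed by NMR in guinea pig or human serum at 37 °C, pH 7.0. Half-life taken from the apparent first-order rate constant, by linear regression of pseudo-first-order plots of prodrug concentration versus time.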

Data set [7] can be described thus: Stability of compound in guinea pig serum assessed as hydrolysis after 17 hrs by NMR analysis. Format: ADME, cell-free, Cavia porcellus. A digest of the protocol:
as §2

Data set [8] deals with Cartilage tissue. Kind of data set: Antidegenerative activity against bovine cartilage explant assessed as inhibition of IL1-induced of GAG release at 10 mM for 1 day before IL-1 treatment measured after 6 days by colorimetric analysis relative to control. The settings on record: Bos taurus. In kind it is functional. A digest of the protocol:
(§3)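 Articular cartilage explants from different cows, equilibrated 24 h, then cultured 1 day in DMEM with hydrolyzed lactalbumin, 50 μg/mL vitamin C, penicillin/streptomycin and ITS, with or without compound. IL-1 10 ng added; medium changed every two days; harvested 6 days later. GAG in medium by Blyscan colorimetric assay. Fold increase over minus-IL-1 control used to derive % reduction versus IL-1-only fold. Triplicate per experiment; mean and SE over n cows.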

Data set [9] concerns Cartilage tissue. Nature of the data set: Antidegenerative activity against bovine cartilage explant assessed as inhibition of IL1-induced of GAG release at 1 mM for 1 day before IL-1 treatment measured after 6 days by colorimetric analysis relative to control. The settings on record: Bos taurus. Format: functional. In short, it runs like this:
as §3

Data set [10] can be described thus: Cytotoxicity against bovine articular chondrocytes assessed as cell viability at 10 mM by MTT assay relative to control. Details: species or system Bos taurus. As to conditions: cattle, read-out: Activity. In short, it runs like this:
as §1

Data set [11] is described as follows: Antidegenerative activity against human cartilage explant assessed as inhibition of IL1-induced of GAG release at 250 uM for 1 day before IL-1 treatment measured after 6 days by colorimetric analysis relative to control. In kind it is functional. The settings on record: Cartilage tissue. In short, it runs like this: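 Human explants: 24 h equilibration, 1 day preincubation with compound in DMEM/lactalbumin/vitamin C/ITS medium, then IL-1 10 ng for 6 days with medium renewed every two days. Compounds dissolved in DMSO, with a 0.25% DMSO control. GAG released measured colorimetrically (Blyscan). % reduction = (mean control release − mean sample release)/control release × 100.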

Data set [12] is described as follows: Cytotoxicity against human articular chondrocytes assessed as metabolic activity at 250 uM by WST-1 assay. The settings on record: read-out: Activity. In short, it runs like this:
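Metabolic activity measured by WST-1 in parallel with the human explant assay and reported as a percentage.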

Broadly, the inhibition is the change of the read-out against control, counted positive when it falls. As for `CCOC(=O)CN(C)P(=O)(Oc1ccc(OC)cc1)O[C@H]1[C@H](O)[C@@H](CO)O[C@H](O)[C@@H]1NC(C)=O` (stereo partly specified), in [1], the viability at 1000 µM amounted to 80%. Besides, the viability at 100 µM in data set [2] was 32%. In addition, in [3], the inhibition at 100 µM was -24.9%.

Regarding `COc1ccc(OP(=O)(O[C@H]2[C@H](O)[C@@H](CO)O[C@H](O)[C@@H]2NC(C)=O)N2CCC[C@H]2C(=O)OC(C)C)cc1` (stereo partly specified), the inhibition at 10 µM in [4] was determined as 24.4%. The viability at 10 µM in data set [5] was determined as 79.4%. The viability at 100 µM in [2] was 90%. Also, the inhibition at 100 µM in [3] stood at 17.5%.

Regarding `CCC(C)OC(=O)[C@@H]1CCCN1P(=O)(Oc1ccc(OC)cc1)O[C@H]1[C@H](O)[C@@H](CO)O[C@H](O)[C@@H]1NC(C)=O` (stereo partly specified), in [4], the inhibition at 10 µM was 27.1%. For the same compound, the viability at 1000 µM in [1] is 7%. Further, the viability at 10 µM in data set [5] came out at 53.9%. The viability at 100 µM in data set [2] came out at 96%. Moreover, in [3], the inhibition at 100 µM was -4.4%.

As for `COc1ccc(OP(=O)(O[C@H]2[C@H](O)[C@@H](CO)O[C@H](O)[C@@H]2NC(C)=O)N2CCC[C@H]2C(=O)OC2CCCCC2)cc1` (stereo partly specified), the inhibition at 100 µM in [3] is -9.6%.

With `CCC[C@H](NP(=O)(Oc1ccc(OC)cc1)O[C@H]1[C@H](O)[C@@H](CO)O[C@H](O)[C@@H]1NC(C)=O)C(=O)OCC` (stereo partly specified), in [2], the viability at 100 µM came out at 93%. In addition, the inhibition at 100 µM in data set [3] is 11.8%.

Consider `COc1ccc(OP(=O)(O[C@H]2[C@H](O)[C@@H](CO)O[C@H](O)[C@@H]2NC(C)=O)N2CCC[C@H]2C(=O)OC(C)(C)C)cc1` (stereo partly specified), for which the viability at 1000 µM in [1] was 5%. The Stability entry in [6] and in [7] was “Stable” in each case. For the same compound, in data set [2], the viability at 100 µM was 91%. Moreover, in data set [3], the inhibition at 100 µM is -8%.

Consider `COC(=O)[C@@H](NP(=O)(Oc1ccc(OC)cc1)O[C@H]1[C@H](O)[C@@H](CO)O[C@H](O)[C@@H]1NC(C)=O)C(C)C` (stereo partly specified), for which the viability at 100 µM in data set [2] worked out at 96%. The inhibition at 100 µM in [3] was -4.4%.

For the compound `COc1ccc(OP(=O)(O[C@H]2[C@H](O)[C@@H](CO)O[C@H](O)[C@@H]2NC(C)=O)N2CCC[C@H]2C(=O)OCc2ccccc2)cc1` (stereo partly specified), the inhibition at 10 µM in data set [4] was determined as 28.8%. Also, the viability at 10 µM in [5] was found to be 115%.

Turning to `CCOC(=O)[C@@H]1CCCN1P(=O)(Oc1ccc(OC)cc1)O[C@H]1[C@H](O)[C@@H](CO)O[C@H](O)[C@@H]1NC(C)=O` (stereo partly specified), the inhibition at 10 µM in data set [4] was 38%. Further, the viability at 10 µM in data set [5] turned out to be 66.4%.

As to `CCCCOC(=O)[C@@H]1CCCN1P(=O)(Oc1ccc(OC)cc1)O[C@H]1[C@H](O)[C@@H](CO)O[C@H](O)[C@@H]1NC(C)=O` (stereo partly specified), the inhibition at 10 µM in [4] came out at 30.4%. In addition, the viability at 10 µM in data set [5] stood at 87.1%.

On to `CCOC(=O)[C@@H]1CCCN1P(=O)(Oc1ccc(OC)cc1)O[C@H]1[C@H](O)[C@@H](NC(C)=O)[C@H](O)O[C@@H]1CO` (stereo partly specified), for which, in data set [4], the inhibition at 10 µM came out at 17.4%. Also, the viability at 10 µM in data set [5] turned out to be 107%.

Regarding `COc1ccc(OP(=O)(N[C@@H](C)C(=O)OCc2ccccc2)O[C@H]2[C@H](O)[C@@H](CO)O[C@H](OC)[C@@H]2NC(C)=O)cc1` (stereo partly specified), the viability at 100 µM in data set [2] was determined as 78%. In [3], the inhibition at 100 µM was -19%.

Regarding `COc1ccc(OP(=O)(N[C@H](C(=O)OCc2ccccc2)C(C)C)O[C@H]2[C@H](O)[C@@H](CO)O[C@H](OC)[C@@H]2NC(C)=O)cc1` (stereo partly specified), in [2], the viability at 100 µM was found to be 99%. The inhibition at 100 µM in data set [3] was 9.4%.

Consider `CCOC(=O)[C@@H]1CCCN1P(=O)(Oc1ccc(OC)cc1)O[C@H]1[C@H](O)[C@@H](CO)O[C@H](OC)[C@@H]1NC(C)=O` (stereo partly specified), for which, in data set [2], the viability at 100 µM was found to be 62%. In data set [3], the inhibition at 100 µM was -53.7%.

On to `CCOC(=O)[C@@H](NP(=O)(Oc1ccc(OC)cc1)O[C@H]1[C@H](O)[C@@H](CO)O[C@H](OC)[C@@H]1NC(C)=O)C(C)C` (stereo partly specified), for which the viability at 100 µM in data set [2] was determined as 85%. Also, the inhibition at 100 µM in [3] was -52.5%.

For `CCOC(=O)CN(C)P(=O)(Oc1ccc(OC)cc1)O[C@H]1[C@H](O)[C@@H](CO)O[C@H](OC)[C@@H]1NC(C)=O` (stereo partly specified), the viability at 100 µM in data set [2] came to 100%. The inhibition at 100 µM in data set [3] is -23.2%.

For the compound `N[C@H]1C(O)O[C@H](CO)[C@@H](O)[C@@H]1O` (stereo partly specified) [GLUCOSAMINE], in [4], the inhibition at 10 µM was 10.3%. Moreover, in data set [1], the viability at 1000 µM was determined as 88%. Besides, in data set [5], the viability at 10 µM was 107%. Further, in data set [8], the inhibition at 10000 µM turned out to be 19%. In addition, the inhibition at 1000 µM in data set [9] was determined as 3.4%. In addition, in [2], the viability at 100 µM was determined as 106%. The viability at 10000 µM in [10] amounted to 56%. Besides, in data set [11], the inhibition at 250 µM is 14.1%. Besides, in data set [3], the inhibition at 100 µM turned out to be 0.8%. Also, the viability at 250 µM in data set [12] worked out at 85.3%.

As for `CC(=O)N[C@@H]1[C@@H](O)[C@H](O)[C@@H](CO)O[C@H]1O` [N-ACETYLGLUCOSAMINE], the viability at 1000 µM in data set [1] worked out at 70%. Further, the inhibition at 10000 µM in data set [8] was 9.3%. In addition, the inhibition at 1000 µM in [9] is -1%. In addition, the viability at 100 µM in data set [2] turned out to be 107%. Moreover, the viability at 10000 µM in [10] was found to be 61%. Moreover, in data set [3], the inhibition at 100 µM came to 5.4%.
